# Active and inactive are the calls of the source. The rule behind the calls is not given here.
# Experiments:
# [1] = target: T1, Multidrug resistance protein CDR1 (Candida albicans, UniProt P43071); experiment: Inhibition of GFP-tagged Candida albicans CDR1 expressed in Saccharomyces cerevisiae assessed as inhibition of R6G efflux
# Procedure, shortened: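 S. cerevisiae AD-CDR1 cells were grown 5 h, then de-energized 45 min in 5 mM deoxyglucose/5 mM dinitrophenol in glucose-free PBS. Compound (10–100 μM) was added 5 min before 10 μM R6G, and cells were loaded 40 min at 30°C. After washing, efflux was started with 2% glucose. Supernatant A527 was read at 40 min, with glucose-free controls. Means of three independent experiments.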
# [2] = target: T1, Multidrug resistance protein CDR1; experiment: Displacement of [125I]IAAP from GFP-tagged Candida albicans CDR1 expressed in Saccharomyces cerevisiae
# Procedure, shortened: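 Crude membranes (50 μg) from S. cerevisiae AD-CDR1 cells were preincubated with compound for 10 min at 37°C in 50 mM Tris-HCl pH 7.5. They were then given 3–6 nM [125I]IAAP for 5 min under subdued light and UV-crosslinked at 365 nm for 10 min at room temperature. Cdr1p was immunoprecipitated with anti-GFP, run on 7% Tris-acetate gel, and the band quantified by phosphorimager.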
# Candida albicans [3] = experiment: Effect on CDR1 expression in Candida albicans at 100 uM by Western blot analysis; assay type: functional, organism-based
# [4] = target: Multidrug resistance protein CDR1 (Candida albicans) (UniProt P43071); details: 100 uM
# [5] = target: Multidrug resistance protein CDR1 (Candida albicans) (UniProt P43071); details: 100 uM; remark: listed apart in the source
# Saccharomyces cerevisiae [6] = experiment: Toxicity against Saccharomyces cerevisiae AD1-8u after 48 hrs by MTT assay
# Saccharomyces cerevisiae [7] = experiment: Toxicity against PDR5-expressing Saccharomyces cerevisiae AD after 48 hrs by MTT assay
# Saccharomyces cerevisiae [8] = experiment: Toxicity against CDR1-expressing Saccharomyces cerevisiae AD after 48 hrs by MTT assay
# Saccharomyces cerevisiae [9] = experiment: Toxicity against CDR2-expressing Saccharomyces cerevisiae AD after 48 hrs by MTT assay
# Saccharomyces cerevisiae [10] = experiment: Toxicity against Candida albicans MDR1-expressing Saccharomyces cerevisiae AD1-8u after 48 hrs by MTT assay
# Candida albicans [11] = experiment: Antifungal activity against Candida albicans by checkerboard method in presence of itraconazole; assay type: functional
# Procedure, shortened: (§1)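 Checkerboard (CLSI method) on S. cerevisiae AD1-8u cells overexpressing GFP-tagged C. albicans Cdr1p (AD-CDR1). […] FIC = MIC in combination/MIC alone.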
# Candida albicans [12] = experiment: Antifungal activity against Candida albicans by checkerboard method in presence of ketoconazole; assay type: functional; procedure, shortened: as §1
# Candida albicans [13] = experiment: Antifungal activity against Candida albicans by checkerboard method in presence of miconazole; assay type: functional; procedure, shortened: as §1
# Candida albicans [14] = experiment: Antifungal activity against Candida albicans by checkerboard method in presence of R6G; assay type: functional; procedure, shortened: as §1
# [15] = test system: COc1cc(/C=C/C(=O)CC(=O)/C=C/c2ccc(O)c(OC)c2)ccc1O; details: Candida albicans
molecule,measurement,setting,value
O=C(/C=C/c1ccc(O)cc1)CC(=O)/C=C/c1ccc(O)cc1 [BISDEMETHOXYCURCUMIN],IC50,[1],40 µM
COc1cc(/C=C/C(=O)CC(=O)/C=C/c2ccc(O)c(OC)c2)ccc1O [CURCUMIN],IC50,[2],14.2 µM
same,IC50,[1],40 µM
same,Activity,Candida albicans [3],inactive
same,inhibition,[4],Active
same,inhibition,[5],inactive
same,IC50,Saccharomyces cerevisiae [6],422 µM
same,IC50,Saccharomyces cerevisiae [7],498 µM
same,IC50,Saccharomyces cerevisiae [8],493 µM
same,IC50,Saccharomyces cerevisiae [9],411 µM
same,IC50,Saccharomyces cerevisiae [10],455 µM
COc1cc(/C=C/C(O)=C/C(=O)/C=C/c2ccc(O)cc2)ccc1O [DEMETHOXYCURCUMIN],IC50,[1],45 µM
CCC(C)n1ncn(-c2ccc(N3CCN(c4ccc(OCC5COC(Cn6cncn6)(c6ccc(Cl)cc6Cl)O5)cc4)CC3)cc2)c1=O (configuration not stated) [ITRACONAZOLE],FIC,Candida albicans [11],0.005
CC(=O)N1CCN(c2ccc(OCC3COC(Cn4ccnc4)(c4ccc(Cl)cc4Cl)O3)cc2)CC1 (configuration not stated) [KETOCONAZOLE],FIC,Candida albicans [12],0.0054
same,FIC,Candida albicans [13],0.005
CC/N=c1\cc2oc3cc(NCC)c(C)cc3c(-c3ccccc3C(=O)OCC)c-2cc1C.Cl [RHODAMINE 6G HYDROCHLORIDE],FIC,Candida albicans [14],0.0013
Multidrug resistance protein CDR1 (Candida albicans) (from UniProt P43071),Km,[15],5.87 µM
